The results in this text go back to ChEMBL document CHEMBL1123088, “Synthesis and characterization of selected heteroarotinoids. Pharmacological activity as assessed in vitamin A deficient hamster tracheal organ cultures. Single-crystal X-ray diffraction analysis of 4,4-dimethylthiochroman-6-yl methyl ketone 1,1-dioxide and ethyl …” (1985).

pEC50: −log10 of the molar value.

Assay [1] has as its system Cricetinae gen. sp. The assay can be described thus: Percent activity in the Hamster tracheal organ culture assay at concentration 10e-12 (M). The assay is classed as functional, Cricetulus griseus, Trachea. The method, boiled down:
(§1)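 Tracheas taken from vitamin A-deficient hamsters were kept in organ culture and scored for reversal of squamous keratinization of the epithelium. All-trans-retinoic acid was run at the same time as a reference in each separate experiment. ED50 is the molar dose that reverses keratinization in 50% of the retinoid-deficient tracheas.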

In assay [2] the test system is Cricetinae gen. sp. The assay can be described thus: Percent activity in the Hamster tracheal organ culture assay at concentration 10e-11 (M). The assay is classed as functional, Cricetulus griseus, Trachea. The method in brief:
as §1

The subject of assay [3] is Cricetinae gen. sp. The assay can be described thus: Percent activity in the Hamster tracheal organ culture assay at concentration 10e-9 (M). The assay is classed as functional, Cricetulus griseus, Trachea. The method, boiled down: as §1
The test system of assay [4] is Cricetinae gen. sp. The assay can be described thus: Percent activity in the Hamster tracheal organ culture assay at concentration 10e-10 (M). The assay is classed as functional, Cricetulus griseus, Trachea. The method in brief: as §1
In assay [5] the test system is Cricetinae gen. sp. The assay can be described thus: Dose for reversal of keratinization in epithelium of 50% of retinoid-deficient hamster tracheas in organ culture. The assay is classed as functional, Cricetulus griseus. Conditions: Trachea, read-out: ED50 (the source's name). The method, boiled down: as §1
Assay [6] has as its system Cricetinae gen. sp. The assay can be described thus: Percent activity in the Hamster tracheal organ culture assay at concentration 10e-8(M). The assay is classed as functional, Cricetulus griseus, Trachea. The method, boiled down: as §1
In assay [7] the test system is Cricetinae gen. sp. The assay can be described thus: Dose for reversal of keratinization in epithelium of 50% of retinoid-deficient hamster tracheas in organ culture in experiment A. The assay is classed as functional, Cricetulus griseus. Conditions: Trachea, read-out: ED50 (the source's name). The method in brief: as §1
The test system of assay [8] is Cricetinae gen. sp. The assay can be described thus: Dose for reversal of keratinization in epithelium of 50% of retinoid-deficient hamster tracheas in organ culture in experiment C. The assay is classed as functional, Cricetulus griseus. Conditions: Trachea, read-out: ED50 (the source's name). The method, boiled down: as §1
The test system of assay [9] is Cricetinae gen. sp. The assay can be described thus: Percent activity in the Hamster tracheal organ culture assay at concentration 10e-11 (M) in experiment D. The assay is classed as functional, Cricetulus griseus, Trachea. The method in brief: as §1
Assay [10] has as its system Cricetinae gen. sp. The assay can be described thus: Dose for reversal of keratinization in epithelium of 50% of retinoid-deficient hamster tracheas in organ culture in experiment D. Conditions: Trachea, read-out: ED50 (the source's name). The assay is classed as functional, Cricetulus griseus. The method in brief:
as §1

Assay [11] relates to Cricetinae gen. sp. The assay can be described thus: Percent activity in the Hamster tracheal organ culture assay at concentration 10e-10 (M).
Assay [12] concerns Cricetinae gen. sp. The assay can be described thus: Percent activity in the Hamster tracheal organ culture assay at concentration 10e-12 (M) in experiment A. The assay is classed as functional, Cricetulus griseus, Trachea. The method, boiled down: as §1
Assay [13] relates to Cricetinae gen. sp. The assay can be described thus: Percent activity in the Hamster tracheal organ culture assay at concentration 10e-11 (M) in experiment C. The assay is classed as functional, Cricetulus griseus, Trachea. The method, boiled down:
as §1

The subject of assay [14] is Cricetinae gen. sp. The assay can be described thus: Percent activity in the Hamster tracheal organ culture assay at concentration 10e-11 (M) in experiment B. The assay is classed as functional, Cricetulus griseus, Trachea. The method in brief: as §1
Assay [15] deals with Cricetinae gen. sp. The assay can be described thus: Percent activity in the Hamster tracheal organ culture assay at concentration 10e-12 (M) in experiment B. The assay is classed as functional, Cricetulus griseus, Trachea. The method in brief: as §1
In assay [16] the test system is Cricetinae gen. sp. The assay can be described thus: Percent activity in the Hamster tracheal organ culture assay at concentration 10e-12 (M) in experiment D. The assay is classed as functional, Cricetulus griseus, Trachea. The method in brief:
as §1

In assay [17] the test system is Cricetinae gen. sp. The assay can be described thus: Percent activity in the Hamster tracheal organ culture assay at concentration 10e-12 (M) in experiment C. The assay is classed as functional, Cricetulus griseus, Trachea. The method in brief:
as §1

The subject of assay [18] is Cricetinae gen. sp. The assay can be described thus: Dose for reversal of keratinization in epithelium of 50% of retinoid-deficient hamster tracheas in organ culture in experiment B. The assay is classed as functional, Cricetulus griseus. Conditions: Trachea, read-out: ED50 (the source's name). The method in brief: as §1
Assay [19] deals with Cricetinae gen. sp. The assay can be described thus: Percent activity in the Hamster tracheal organ culture assay at concentration 10e-10 (M) in experiment D. The assay is classed as functional, Cricetulus griseus, Trachea. The method, boiled down:
as §1

Assay [20] has as its system Cricetinae gen. sp. The assay can be described thus: Percent activity in the Hamster tracheal organ culture assay at concentration 10e-10 (M) in experiment C. The assay is classed as functional, Cricetulus griseus, Trachea. The method in brief: as §1
The test system of assay [21] is Cricetinae gen. sp. The assay can be described thus: Percent activity in the Hamster tracheal organ culture assay at concentration 10e-10 (M) in experiment B. The assay is classed as functional, Cricetulus griseus, Trachea. The method in brief:
as §1

Assay [22] has as its system Cricetinae gen. sp. The assay can be described thus: Percent activity in the Hamster tracheal organ culture assay at concentration 10e-11 (M) in experiment A. The assay is classed as functional, Cricetulus griseus, Trachea. The method in brief: as §1
The test system of assay [23] is Cricetinae gen. sp. The assay can be described thus: The dose for reversal of keratinization in epithelium of 50% of retinoid-deficient hamster tracheas in organ culture. The assay is classed as functional, Cricetulus griseus. Conditions: Trachea, read-out: ED50 (the source's name). The method, boiled down: as §1

As to `CCOC(=O)c1ccc(/C=C(\C)c2ccc3c(c2)C(C)(C)CCS3)cc1`, the Activity is 33.7% in [1], 28.6% in assay [2], 100% in assay [3] and 53.8% in assay [4]. Moreover, the pEC50 in assay [5] was 10.22.

With `C/C(=C\c1ccc(C(=O)O)cc1)c1ccc2c(c1)C(C)(C)CCO2`, the Activity was determined as 71.4% in [3], 18.6% in [4] and 71.4% in assay [6]. The pEC50 in assay [5] is 9.22.

For the compound `CC1=C(/C=C/C(C)=C/C=C/C(C)=C/C(=O)O)C(C)(C)CCC1` [TRETINOIN], the pEC50 was 10.70 in assay [7], 10.00 in [8], 11.00 in assay [10] and 11.05 in [18]. Besides, the Activity in assay [9] stood at 50%; in assay [11] it was 76.9%; in assay [12], 23.1%; in [13] it was 50%; in assay [14], 53.8%; in [15], 23.1%. The Activity in assay [16] is listed as 33.3%; in [17], 16.7%; in [19] it was 83.7%; in assay [20], 83.3%; in [21] it was 100%; in [22], 41.7%.

On to `CCOC(=O)c1ccc(/C=C(\C)c2ccc3c(c2)C(C)(C)CCO3)cc1`, for which the Activity in assay [2] is given as 28.2%; in assay [3], 100%; in assay [4], 50%. In assay [5], the pEC50 is 10.00.

`CCOC(=O)c1ccc(/C=C(\C)c2ccc3c(c2)C(C)(C)CC[S+]3[O-])cc1` (centres undefined): the Activity amounted to 11.1% in assay [2], 100% in assay [3], 57.1% in [4] and 100% in [6]. Further, in assay [23], the pEC50 was 10.00.
